Reference: ChEMBL document CHEMBL5705891, “Small-molecule kinase inhibitors provide insight into Mps1 cell cycle function” (Nat Chem Biol, 2010)
pKd: −log10 of the molar value. Values belong to the compound of their own block, whether it stands above or below them. Activity calls are given as the source filed them. The calls are words filed in the database; no cut-off is given here.

Columns and labels:
[1] = target: AP2-associated protein kinase 1 (Homo sapiens) (UniProt Q2M2I8); experiment: Inhibition of AAK1 (unknown origin) assessed as residual enzyme activity at 10 uM by Ambit kinase binding assay relative to control
[2] = target: Bone morphogenetic protein receptor type-1B (Homo sapiens) (UniProt O00238); experiment: Inhibition of BMPR1B (unknown origin) assessed as residual enzyme activity at 10 uM by Ambit kinase binding assay relative to control
[3] = target: Death-associated protein kinase 1 (Homo sapiens) (UniProt P53355); experiment: Inhibition of DAPK1 (unknown origin) assessed as residual enzyme activity at 10 uM by Ambit kinase binding assay relative to control
[4] = target: Death-associated protein kinase 2 (Homo sapiens) (UniProt Q9UIK4); experiment: Inhibition of DAPK2 (unknown origin) assessed as residual enzyme activity at 10 uM by Ambit kinase binding assay relative to control
[5] = target: Inhibitor of nuclear factor kappa-B kinase subunit epsilon (Homo sapiens) (UniProt Q14164); experiment: Inhibition of IKK-epsilon (unknown origin) assessed as residual enzyme activity at 10 uM by Ambit kinase binding assay relative to control
[6] = target: Serine/threonine-protein kinase Nek2 (Homo sapiens) (UniProt P51955); experiment: Inhibition of NEK2 (unknown origin) assessed as residual enzyme activity at 10 uM by Ambit kinase binding assay relative to control
[7] = target: Mitogen-activated protein kinase 12 (Homo sapiens) (UniProt P53778); experiment: Inhibition of p38-gamma (unknown origin) assessed as residual enzyme activity at 10 uM by Ambit kinase binding assay relative to control
[8] = target: Ribosomal protein S6 kinase alpha-6 (Homo sapiens) (UniProt Q9UK32); experiment: Inhibition of RPS6KA6 kinase domain 2 (unknown origin) assessed as residual enzyme activity at 10 uM by Ambit kinase binding assay relative to control
[9] = target: SRSF protein kinase 3 (Homo sapiens) (UniProt Q9UPE1); experiment: Inhibition of SRPK3 (unknown origin) assessed as residual enzyme activity at 10 uM by Ambit kinase binding assay relative to control
[10] = target: Tyrosine-protein kinase Tec (Homo sapiens) (UniProt P42680); experiment: Inhibition of TEC (unknown origin) assessed as residual enzyme activity at 10 uM by Ambit kinase binding assay relative to control
[11] = target: TRAF2 and NCK-interacting protein kinase (Homo sapiens) (UniProt Q9UKE5); experiment: Inhibition of TNIK (unknown origin) assessed as residual enzyme activity at 10 uM by Ambit kinase binding assay relative to control
[12] = target: Serine/threonine-protein kinase 25 (Homo sapiens) (UniProt O00506); experiment: Inhibition of YSK1 (unknown origin) assessed as residual enzyme activity at 10 uM by Ambit kinase binding assay relative to control
[13] = target: Serine/threonine-protein kinase Chk2 (Homo sapiens) (UniProt O96017); experiment: Inhibition of CHEK2 (unknown origin) assessed as residual enzyme activity at 10 uM by Ambit kinase binding assay relative to control
[14] = target: Dual specificity protein kinase CLK4 (Homo sapiens) (UniProt Q9HAZ1); experiment: Inhibition of CLK4 (unknown origin) assessed as residual enzyme activity at 10 uM by Ambit kinase binding assay relative to control
[15] = target: Mitogen-activated protein kinase 1 (Homo sapiens, UniProt P28482); experiment: Inhibition of ERK2 (unknown origin) assessed as residual enzyme activity at 10 uM by Ambit kinase binding assay relative to control
[16] = system: Receptor-type tyrosine-protein kinase FLT3 (Homo sapiens), P36888 [D835Y]; experiment: Inhibition of FLT3 D835Y mutant (unknown origin) assessed as residual enzyme activity at 10 uM by Ambit kinase binding assay relative to control
[17] = target: Insulin receptor-related protein (Homo sapiens, UniProt P14616); experiment: Inhibition of INSRR (unknown origin) assessed as residual enzyme activity at 10 uM by Ambit kinase binding assay relative to control
[18] = target: Protein-tyrosine kinase 2-beta (Homo sapiens, UniProt Q14289); experiment: Inhibition of PTK2B (unknown origin) assessed as residual enzyme activity at 10 uM by Ambit kinase binding assay relative to control
[19] = target: Serine/threonine-protein kinase 33 (Homo sapiens, UniProt Q9BYT3); experiment: Inhibition of STK33 (unknown origin) assessed as residual enzyme activity at 10 uM by Ambit kinase binding assay relative to control
U2OS [20] = experiment: Reversal of s-trityl cysteine-induced mitotic arrest in human U2OS cells assessed as accumulation of 4N phosphorylated Histone H3-negative cells incubated for 16 hrs by flow cytometry; format: functional, cell-based; conditions: dose 5-10 µM
U2OS [21] = experiment: Reversal of paclitaxel-induced mitotic arrest in human U2OS cells assessed as Ser10 phosphorylated Histone H3-positive 4c population at 5 uM incubated for 16 hrs by flow cytometry (reference value: 25 %); format: functional
U2OS [22] = experiment: Induction of aneuploidy in UTRM10 cells (unknown origin) expressing wild-type LAP-tagged Mps1 at 5 uM treated for 48 hrs by FACS analysis; format: functional, cell-based
How it was run: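 UTRM10 cells expressing RNAi-resistant LAP-Mps1 WT or M602Q were treated with compound or DMSO for 48 h, then DNA content was analysed by FACS.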

UTRM10 = experiment: Upregulation of phosphorylated histone H3 level in UTRM10 cells (unknown origin) upto 1 uM by immunoblot analysis; format: functional, cell-based
HeLa S3 = experiment: Effect on thymidine-treated human HeLa S3 cell populations after two cell doubling at 10 uM incubated for 4 hrs followed by thymidine release by immunofluorescence imaging analysis; format: functional, cell-based
U2OS [23] = experiment: Induction of premature entry into anaphase in thymidine-treated human U2OS cells expressing H2B-GFP and Plk4 overexpression assessed as fragmentary divisions into multiple daughter cells measured for 30 mins by time lapse imaging analysis relative to control; format: functional, cell-based
How it was run: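 Doxycycline-inducible Plk4 U2OS cells expressing H2B-GFP were blocked with thymidine for 18 hrs and released into doxycycline (2 μg·ml⁻¹) for 10 hrs. A second 18-hr thymidine block followed, then release for 6 hrs before 5 μM inhibitor, with or without Plk4 induction. Cells were imaged by time-lapse at 37°C, 5% CO₂, timed from NEBD, and bipolar versus multipolar anaphases were scored. Values are mean ± SD of 3 independent experiments.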

A549 = experiment: Antiproliferative activity against human A549 cells at 10 uM incubated for 4 days by Syto60 staining based assay; format: functional, cell-based; conditions: time 4.0 day
HCT-116 = experiment: Antiproliferative activity against human HCT-116 with p53-/- cells at 10 uM incubated for 4 days by Syto60 staining based assay; format: functional, cell-based; conditions: time 4.0 day
How it was run: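 Proliferation read by Syto60 nucleic acid stain fluorescence (excitation 635 nm, emission 695 nm) after treatment for up to 96 h. Each time point normalized to its DMSO control. Mean ± SD from 4 independent experiments. Cells kept at 37°C, 5% CO2 in 10% FBS-supplemented medium.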

[24] = target: Insulin-like growth factor 1 receptor (Homo sapiens, UniProt P08069); experiment: Binding affinity to IGF1R (unknown origin) assessed as dissociation constant by Ambit kinase binding assay
[25] = target: Non-receptor tyrosine-protein kinase TNK1 (Homo sapiens, UniProt Q13470); experiment: Binding affinity to TNK1 (unknown origin) assessed as dissociation constant by Ambit kinase binding assay
Sequence of Non-receptor tyrosine-protein kinase TNK1 (Q13470 whole entry): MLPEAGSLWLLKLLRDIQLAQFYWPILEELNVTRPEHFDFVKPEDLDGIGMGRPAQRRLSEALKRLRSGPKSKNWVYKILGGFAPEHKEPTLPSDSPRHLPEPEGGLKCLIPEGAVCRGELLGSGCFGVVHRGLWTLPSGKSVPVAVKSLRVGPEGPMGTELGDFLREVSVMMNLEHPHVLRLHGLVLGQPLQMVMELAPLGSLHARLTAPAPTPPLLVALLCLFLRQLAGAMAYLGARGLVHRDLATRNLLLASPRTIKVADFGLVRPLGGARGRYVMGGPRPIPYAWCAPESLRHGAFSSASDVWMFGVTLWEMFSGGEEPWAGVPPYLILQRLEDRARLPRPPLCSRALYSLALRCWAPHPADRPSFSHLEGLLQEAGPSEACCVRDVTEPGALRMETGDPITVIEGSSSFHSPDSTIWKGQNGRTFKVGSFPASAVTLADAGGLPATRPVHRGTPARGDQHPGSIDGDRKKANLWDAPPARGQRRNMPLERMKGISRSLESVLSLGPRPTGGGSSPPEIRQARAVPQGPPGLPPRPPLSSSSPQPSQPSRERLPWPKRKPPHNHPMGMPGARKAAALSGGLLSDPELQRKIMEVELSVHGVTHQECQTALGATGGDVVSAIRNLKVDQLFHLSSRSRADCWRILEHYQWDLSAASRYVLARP

Sequence of AP2-associated protein kinase 1 (Homo sapiens) (Q2M2I8 whole entry, looked up): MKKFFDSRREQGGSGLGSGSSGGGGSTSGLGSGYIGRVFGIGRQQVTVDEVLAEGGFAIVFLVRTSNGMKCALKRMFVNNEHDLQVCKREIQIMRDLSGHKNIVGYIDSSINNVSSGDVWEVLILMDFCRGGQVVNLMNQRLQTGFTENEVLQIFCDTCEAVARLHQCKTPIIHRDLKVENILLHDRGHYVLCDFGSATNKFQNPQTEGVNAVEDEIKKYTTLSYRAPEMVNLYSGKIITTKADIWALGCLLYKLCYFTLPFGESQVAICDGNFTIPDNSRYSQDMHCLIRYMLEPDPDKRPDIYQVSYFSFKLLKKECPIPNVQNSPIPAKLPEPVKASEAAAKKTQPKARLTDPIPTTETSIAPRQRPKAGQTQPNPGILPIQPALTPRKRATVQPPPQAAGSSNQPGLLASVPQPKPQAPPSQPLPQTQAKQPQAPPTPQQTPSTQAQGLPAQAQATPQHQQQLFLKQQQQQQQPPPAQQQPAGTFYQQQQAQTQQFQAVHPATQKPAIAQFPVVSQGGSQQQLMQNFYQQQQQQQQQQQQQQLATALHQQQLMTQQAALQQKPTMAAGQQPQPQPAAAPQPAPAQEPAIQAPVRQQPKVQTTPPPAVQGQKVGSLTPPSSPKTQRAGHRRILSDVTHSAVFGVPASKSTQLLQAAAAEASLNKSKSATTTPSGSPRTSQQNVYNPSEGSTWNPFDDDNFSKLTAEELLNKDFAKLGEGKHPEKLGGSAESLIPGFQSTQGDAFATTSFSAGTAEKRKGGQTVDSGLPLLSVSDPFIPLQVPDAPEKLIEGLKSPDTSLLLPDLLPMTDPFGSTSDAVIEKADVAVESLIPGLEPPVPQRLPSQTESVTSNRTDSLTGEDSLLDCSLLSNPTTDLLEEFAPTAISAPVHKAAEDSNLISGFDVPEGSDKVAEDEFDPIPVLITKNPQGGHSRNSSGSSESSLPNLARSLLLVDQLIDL
Sequence of Serine/threonine-protein kinase Nek2 (Homo sapiens) (P51955 whole entry): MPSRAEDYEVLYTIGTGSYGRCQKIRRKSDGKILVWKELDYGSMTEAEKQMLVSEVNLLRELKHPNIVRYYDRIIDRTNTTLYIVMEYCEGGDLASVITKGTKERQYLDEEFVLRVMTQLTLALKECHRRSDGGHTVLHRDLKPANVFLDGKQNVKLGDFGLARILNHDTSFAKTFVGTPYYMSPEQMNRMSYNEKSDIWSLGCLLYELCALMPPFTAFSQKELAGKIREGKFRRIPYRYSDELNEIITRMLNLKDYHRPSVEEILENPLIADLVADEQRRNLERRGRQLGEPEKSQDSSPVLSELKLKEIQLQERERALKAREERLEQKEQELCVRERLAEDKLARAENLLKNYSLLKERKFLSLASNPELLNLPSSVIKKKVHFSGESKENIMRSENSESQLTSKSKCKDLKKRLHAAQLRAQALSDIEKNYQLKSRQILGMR
Sequence of SRSF protein kinase 3 (Homo sapiens) (Q9UPE1 whole entry): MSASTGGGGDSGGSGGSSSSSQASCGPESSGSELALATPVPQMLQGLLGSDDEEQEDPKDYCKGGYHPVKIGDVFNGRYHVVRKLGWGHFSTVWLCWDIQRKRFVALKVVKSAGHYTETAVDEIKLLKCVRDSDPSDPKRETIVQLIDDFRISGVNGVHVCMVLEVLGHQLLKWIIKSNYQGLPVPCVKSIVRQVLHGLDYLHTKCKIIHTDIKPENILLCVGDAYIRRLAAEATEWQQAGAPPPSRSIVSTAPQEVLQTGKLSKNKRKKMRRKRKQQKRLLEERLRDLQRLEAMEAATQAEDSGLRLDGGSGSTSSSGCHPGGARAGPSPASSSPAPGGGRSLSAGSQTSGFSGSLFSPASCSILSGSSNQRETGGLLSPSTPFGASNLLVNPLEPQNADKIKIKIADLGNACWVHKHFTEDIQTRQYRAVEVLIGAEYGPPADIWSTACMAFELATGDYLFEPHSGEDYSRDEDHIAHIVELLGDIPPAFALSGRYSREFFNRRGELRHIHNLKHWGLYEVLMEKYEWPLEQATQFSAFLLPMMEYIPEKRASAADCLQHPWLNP
Sequence of Insulin-like growth factor 1 receptor (P08069 31-736 limits assumed): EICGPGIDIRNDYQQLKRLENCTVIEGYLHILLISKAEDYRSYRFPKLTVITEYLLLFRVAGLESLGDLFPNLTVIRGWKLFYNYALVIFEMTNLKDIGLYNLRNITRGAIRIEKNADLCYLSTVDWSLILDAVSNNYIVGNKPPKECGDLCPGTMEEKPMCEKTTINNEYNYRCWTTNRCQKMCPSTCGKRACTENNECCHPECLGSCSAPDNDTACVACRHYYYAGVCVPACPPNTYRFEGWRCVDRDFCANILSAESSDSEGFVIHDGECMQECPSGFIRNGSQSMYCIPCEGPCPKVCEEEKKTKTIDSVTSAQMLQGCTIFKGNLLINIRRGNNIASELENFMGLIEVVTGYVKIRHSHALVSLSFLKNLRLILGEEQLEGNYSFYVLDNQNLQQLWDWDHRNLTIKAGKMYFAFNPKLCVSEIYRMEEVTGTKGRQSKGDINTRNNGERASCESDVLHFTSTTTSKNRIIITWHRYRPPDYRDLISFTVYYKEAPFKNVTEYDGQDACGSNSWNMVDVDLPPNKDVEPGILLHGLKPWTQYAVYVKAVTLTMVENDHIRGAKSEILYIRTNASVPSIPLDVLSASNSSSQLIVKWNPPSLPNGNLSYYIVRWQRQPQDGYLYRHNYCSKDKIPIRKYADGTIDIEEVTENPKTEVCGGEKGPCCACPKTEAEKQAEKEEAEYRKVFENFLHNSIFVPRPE
Sequence of Insulin-like growth factor 1 receptor (P08069 741-1367 limits assumed): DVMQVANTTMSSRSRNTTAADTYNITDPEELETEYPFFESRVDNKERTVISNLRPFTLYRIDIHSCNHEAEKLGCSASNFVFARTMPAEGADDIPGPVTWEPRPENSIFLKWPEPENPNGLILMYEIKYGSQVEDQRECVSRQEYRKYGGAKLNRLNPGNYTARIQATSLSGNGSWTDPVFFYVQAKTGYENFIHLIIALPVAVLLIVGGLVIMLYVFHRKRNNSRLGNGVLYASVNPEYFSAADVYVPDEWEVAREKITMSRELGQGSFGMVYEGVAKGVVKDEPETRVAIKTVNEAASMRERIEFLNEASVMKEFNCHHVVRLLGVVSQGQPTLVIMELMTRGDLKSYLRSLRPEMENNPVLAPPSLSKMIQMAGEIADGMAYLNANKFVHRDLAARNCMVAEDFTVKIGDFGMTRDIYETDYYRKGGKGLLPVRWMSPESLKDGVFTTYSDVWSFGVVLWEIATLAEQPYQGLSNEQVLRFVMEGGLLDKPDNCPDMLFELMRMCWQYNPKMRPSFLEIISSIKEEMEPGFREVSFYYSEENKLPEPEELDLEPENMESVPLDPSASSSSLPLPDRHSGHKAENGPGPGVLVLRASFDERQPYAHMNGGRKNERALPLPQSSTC
Sequence of Dual specificity protein kinase CLK4 (Homo sapiens) (Q9HAZ1 whole entry, looked up): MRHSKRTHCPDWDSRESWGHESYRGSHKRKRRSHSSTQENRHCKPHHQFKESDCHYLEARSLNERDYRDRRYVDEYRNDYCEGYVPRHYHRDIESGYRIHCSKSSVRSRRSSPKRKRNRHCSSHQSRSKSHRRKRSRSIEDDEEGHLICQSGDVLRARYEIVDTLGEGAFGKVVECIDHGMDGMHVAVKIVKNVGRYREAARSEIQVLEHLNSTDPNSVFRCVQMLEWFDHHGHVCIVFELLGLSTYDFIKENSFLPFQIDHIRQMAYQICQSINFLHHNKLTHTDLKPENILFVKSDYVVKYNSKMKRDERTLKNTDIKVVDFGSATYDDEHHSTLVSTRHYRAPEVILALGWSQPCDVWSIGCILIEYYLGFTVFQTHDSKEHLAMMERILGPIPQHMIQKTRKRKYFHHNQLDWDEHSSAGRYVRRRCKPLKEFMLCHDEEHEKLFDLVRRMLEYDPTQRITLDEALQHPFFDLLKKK
Sequence of Mitogen-activated protein kinase 1 (P28482 whole entry): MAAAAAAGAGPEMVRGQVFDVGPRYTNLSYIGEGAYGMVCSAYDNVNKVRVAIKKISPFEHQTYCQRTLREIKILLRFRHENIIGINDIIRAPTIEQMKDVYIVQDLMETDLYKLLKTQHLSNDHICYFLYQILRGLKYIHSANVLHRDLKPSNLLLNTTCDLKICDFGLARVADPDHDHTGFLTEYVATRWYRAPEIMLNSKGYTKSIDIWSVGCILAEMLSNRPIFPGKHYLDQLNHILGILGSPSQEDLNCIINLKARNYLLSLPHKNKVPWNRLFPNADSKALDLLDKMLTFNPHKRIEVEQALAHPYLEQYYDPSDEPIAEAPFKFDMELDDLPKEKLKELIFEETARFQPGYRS

Activity [1]: 2.6%
Activity [2]: 5%
Activity [5]: 12%
Activity [6]: 27%
Activity [7]: 21%
Activity [8]: 3%
Activity [9]: 32%
Activity [10]: 28%
Activity [11]: 18%
Activity [12]: 28%
Structure (SMILES): O=C1c2ccccc2-c2n[nH]c3cccc1c23
Activity [3]: 1.4%
Activity [4]: 4.1%

Activity [13]: 7.3%
Activity [14]: 18%
Activity [15]: 6%
Activity [16]: 24%
Activity [17]: 2%
Activity [18]: 0.1%
Activity [19]: 12%
pKd [24]: 6.12
pKd [25]: 5.59
Structure (SMILES): COc1cc(N2CCC(O)CC2)ccc1Nc1cc(Nc2ccccc2S(=O)(=O)C(C)C)c2cc[nH]c2n1
Activity (U2OS [20]): Dose-Dependent Effect
Activity (U2OS [21]): 15%
Activity (U2OS [22]): Active
Activity (UTRM10): Active
Activity (HeLa S3): inactive
Activity (U2OS [23]): Active
Activity (A549): Active
Activity (HCT-116): Active
